In ChEMBL document CHEMBL4706773, “Discovery of Novel PTP1B Inhibitors Derived from the BH3 Domain of Proapoptotic Bcl-2 Proteins with Antidiabetic Potency” (ACS Med Chem Lett, 2021):
Peptide text beside a SMILES is read from it. * marks the point of attachment. Palmitoyl = CCCCCCCCCCCCCCCC(=O)*

Columns and labels:
[1] = target: T1, Tyrosine-protein phosphatase non-receptor type 1 (Homo sapiens, UniProt P18031); assay: Binding affinity to recombinant human PTP1B measured by Surface plasmon resonance assay
T1 sequence (P18031 whole entry): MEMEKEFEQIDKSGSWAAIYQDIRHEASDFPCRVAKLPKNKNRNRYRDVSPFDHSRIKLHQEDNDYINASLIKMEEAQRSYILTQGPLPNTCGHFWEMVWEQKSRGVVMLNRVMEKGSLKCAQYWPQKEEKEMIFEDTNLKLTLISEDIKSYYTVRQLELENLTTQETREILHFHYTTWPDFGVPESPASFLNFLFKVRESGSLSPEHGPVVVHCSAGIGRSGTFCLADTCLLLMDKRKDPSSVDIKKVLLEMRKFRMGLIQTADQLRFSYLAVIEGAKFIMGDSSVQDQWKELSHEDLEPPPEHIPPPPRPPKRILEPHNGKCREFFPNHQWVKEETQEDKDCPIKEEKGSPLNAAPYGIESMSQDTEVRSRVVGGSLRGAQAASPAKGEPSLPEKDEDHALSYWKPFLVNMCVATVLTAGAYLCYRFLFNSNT

[2] = target: T2, Tyrosine-protein phosphatase non-receptor type 1 (Homo sapiens) (UniProt P18031); assay: Binding affinity to recombinant human PTP1B assessed as off-rate constant, Koff measured by Surface plasmon resonance assay
T2 sequence (whole entry): T1 sequence (P18031 whole entry)

[3] = target: T1, Tyrosine-protein phosphatase non-receptor type 1; assay: Inhibition of recombinant N-terminal His-tagged human PTP1B (E2 to N321) expressed in Escherichia coli expression system assessed by dephosphorylation of substrate pNPP measured for 4 mins by plate reader analysis
[4] = target: T2, Tyrosine-protein phosphatase non-receptor type 1 (Homo sapiens); assay: Binding affinity to recombinant human PTP1B assessed as on-rate constant, Kon measured by Surface plasmon resonance assay
[5] = target: T2, Tyrosine-protein phosphatase non-receptor type 1 (Homo sapiens); assay: Inhibition of PTP1B in human insulin resistant HepG2 cells assessed as induction of 2-NBDG uptake incubated with compound for 24 hrs followed by treatment with insulin for 30 mins and later incubated with 2-NBDG for 30 mins by fluorimetric method; assay type: cell-based; details: dose 0.1-10 µM, time 25.0 hrs
In short: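 HepG2 cells were made insulin-resistant with palmitic acid, then treated 24 h with test agents at several concentrations. Vehicle was equal-volume DMSO. Mean ± SD, n = 4, compared with vehicle.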

Mus musculus = assay: Antidiabetic activity in diabetic db/db C57BL/K mouse assessed as decrease in blood glucose at 0.5 umol/kg, sc qd for 7 days measured at 1 hr post-last drug dosing by blood glucose meter analysis; assay type: functional; details: 168 h, time 7 day
In short: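 Diabetic db/db mice received a daily s.c. dose (0.5 or 2 μmol/kg) or vehicle for one week. Blood glucose was compared at baseline and at 1 week, and the value is the percent decrease of blood glucose. Liraglutide was the positive control.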

| Compound | Kd [1] | K [2] | Kd ([1]; read-out: Kd) [nM] | IC50 [3] [nM] | K [4] | inhibition [5] | other results |
| --- | --- | --- | --- | --- | --- | --- | --- |
| CCCCCCCCCCCCCCCC(=O)N[C@@H](Cc1ccc(O)cc1)C(=O)NCC(=O)N[C@@H](CCCNC(=N)N)C(=O)N[C@@H](CCC(=O)O)C(=O)N[C@@H](CC(C)C)C(=O)N[C@@H](CCCNC(=N)N)C(=O)N[C@@H](CCCNC(=N)N)C(=O)N[C@@H](CCSC)C(=O)N[C@@H](CO)C(=O)N[C@@H](CC(=O)O)C(=O)N[C@@H](CCC(=O)O)C(=O)N[C@@H](Cc1ccccc1)C(=O)O (Palmitoyl-YGRELRRMSDEF-OH) | Not Active | – | – | – | – | – | – |
| H-WAREIGAQLRRMADDLNAQY-OH | – | 1.52 10^-4/s | 105 | 6840 | 1.45 10^4/M.s | Dose-dependent effect | – |
| CCCCCCCCCCCCCCCC(=O)N[C@H](C(=O)N[C@@H](C)C(=O)N[C@@H](CCCNC(=N)N)C(=O)N[C@@H](CCCCN)C(=O)N[C@@H](CC(C)C)C(=O)N[C@@H](CCC(N)=O)C(=O)N[C@@H](CS)C(=O)N[C@H](C(=O)N[C@@H](C)C(=O)N[C@@H](CC(=O)O)C(=O)N[C@@H](CCC(N)=O)C(=O)N[C@@H](Cc1ccccc1)C(=O)O)[C@@H](C)CC)[C@@H](C)CC (Palmitoyl-IARKLQCIADQF-OH) | Not Active | – | – | – | – | – | – |
| CCCCCCCCCCCCCCCC(=O)N[C@@H](CCC(=O)NCCCC[C@H](NC(=O)[C@H](C)NC(=O)[C@H](C)NC(=O)[C@H](CCC(N)=O)NC(=O)CNC(=O)[C@H](CCC(=O)O)NC(=O)[C@H](CC(C)C)NC(=O)[C@H](Cc1ccc(O)cc1)NC(=O)[C@H](CO)NC(=O)[C@H](CO)NC(=O)[C@@H](NC(=O)[C@H](CC(=O)O)NC(=O)[C@H](CO)NC(=O)[C@@H](NC(=O)[C@H](Cc1ccccc1)NC(=O)[C@@H](NC(=O)CNC(=O)[C@H](CCC(=O)O)NC(=O)[C@H](C)NC(=O)[C@@H](N)Cc1cnc[nH]1)[C@@H](C)O)[C@@H](C)O)C(C)C)C(=O)N[C@@H](CCC(=O)O)C(=O)N[C@@H](Cc1ccccc1)C(=O)N[C@H](C(=O)N[C@@H](C)C(=O)N[C@@H](Cc1c[nH]c2ccccc12)C(=O)N[C@@H](CC(C)C)C(=O)N[C@H](C(=O)N[C@@H](CCCNC(=N)N)C(=O)NCC(=O)N[C@@H](CCCNC(=N)N)C(=O)NCC(=O)O)C(C)C)[C@@H](C)CC)C(=O)O [LIRAGLUTIDE] | – | – | – | – | – | – | inhibition in vivo at 0.5 µmol/kg (Mus musculus): 72.6% |

Continued, in another order:

| Kd [1] | K [2] | Kd ([1]; read-out: Kd) [nM] | IC50 [3] [nM] | K [4] | inhibition [5] | Compound | other results |
| --- | --- | --- | --- | --- | --- | --- | --- |
| – | 8.39 10^-4/s | 86.3 | 5250 | 9.73 10^3/M.s | Dose-dependent effect | H-STKKLSECLKRIGDELDSNM-OH | – |
| Not Active | – | – | – | – | – | CCCCCCCCCCCCCCCC(=O)N[C@@H](CS)C(=O)N[C@@H](C)C(=O)N[C@H](C(=O)N[C@@H](CCC(N)=O)C(=O)N[C@@H](CC(C)C)C(=O)N[C@@H](CCCNC(=N)N)C(=O)N[C@@H](CCCNC(=N)N)C(=O)N[C@@H](Cc1ccccc1)C(=O)NCC(=O)N[C@@H](CC(=O)O)C(=O)N[C@@H](CCCCN)C(=O)N[C@@H](CC(C)C)C(=O)O)[C@@H](C)O (Palmitoyl-CATQLRRFGDKL-OH) | – |
